Data: ChEMBL document CHEMBL1125540, “Antiviral and antitumor structure-activity relationship studies on tetracyclic eudistomines” (1992)
Values after ≈ are worked out from the molar mass of the structure shown.

Columns and labels:
Format in all cases: functional
HeLa [1] = assay: Compound was evaluated for antiviral activity against respiratory syncitial virus (long) in HeLa cell cultures (Concentration required to reduce virus-induced cytopathogenicity by 50%); conditions: Homo sapiens
Outline: (§1)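 HeLa cultures were infected with respiratory syncytial, vesicular stomatitis, Coxsackie B4 or polio-1 virus. The antiviral end-point is 50% reduction of virus-induced cytopathogenicity. Cytotoxicity is the minimum concentration producing microscopically detectable alteration of normal cell morphology.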

[2] = Evaluation for antiviral activity against vaccinia virus in primary rabbit kidney cell cultures(PRK) (Concentration required to reduce virus-induced cytopathogenicity by 50%); conditions: Oryctolagus cuniculus
Vero [3] = assay: Evaluation in Vero cell cultures for cytotoxicity that is to cause microscopically detectable alteration of normal cell morphology; conditions: Chlorocebus sabaeus
Outline: (§2)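 Vero cultures were infected with parainfluenza-3, reovirus-1, Sindbis, Coxsackie B4 or Semliki forest virus. Values are concentrations giving 50% reduction of virus-induced cytopathogenicity, or a microscopically detectable alteration of normal cell morphology for cytotoxicity. Each is the average of two separate experiments.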

HeLa [4] = assay: Evaluation for antiviral activity against vesicular stomatitis virus in HeLa cell cultures (Concentration required to reduce virus-induced cytopathogenicity by 50%); conditions: Homo sapiens; outline: as §1
Influenza A virus = assay: Concentration required to reduce influenza virus A (ishikawa) induced cytopathogenicity by 50%
Outline: (§3)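 Influenza A and B virus replication in MDCK cultures. Antiviral value is the concentration giving 50% reduction of virus-induced cytopathogenicity. Cytotoxicity is the concentration causing a microscopically detectable change in normal cell morphology.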

[5] = Evaluation in PRK cell cultures for cytotoxicity that is to cause microscopically detectable alteration of normal cell morphology; conditions: Oryctolagus cuniculus
[6] = Evaluation for antiviral activity against herpes simplex virus-2(Lyons) in primary rabbit kidney cell cultures(PRK) (Concentration required to reduce virus-induced cytopathogenicity by 50%); conditions: Oryctolagus cuniculus
MT4 = assay: Inhibitory effect on the proliferation of human T-lymphocyte (MT-4); conditions: read-out: ID50 (the source's name)
Outline: (§4)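 Proliferation assay in murine leukemia L1210, human T-lymphoblast Molt-4F and human T-lymphocyte MT-4 cells. ID50 is the dose inhibiting tumor cell proliferation by 50%, expressed in μg/mL.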

[7] = Evaluation for antiviral activity against herpes simplex virus-1(TK-) (B2006) in primary rabbit kidney cell cultures(PRK) (Concentration required to reduce virus-induced cytopathogenicity by 50%); conditions: Oryctolagus cuniculus
Vero [8] = assay: Evaluation for antiviral activity against Sindbis virus in Vero cell cultures (Concentration required to reduce virus-induced cytopathogenicity by 50%); conditions: Chlorocebus sabaeus; outline: as §2
[9] = Evaluation for antiviral activity against herpes simplex virus-1(F) in primary rabbit kidney cell cultures(PRK) (Concentration required to reduce virus-induced cytopathogenicity by 50%); conditions: Oryctolagus cuniculus
L1210 = assay: Inhibitory effect on the proliferation of murine leukemia cells (L1210); conditions: Mus musculus, read-out: ID50 (the source's name); outline: as §4
MOLT-4F = assay: Inhibitory effect on the proliferation of human T-lymphoblast cells (Molt-4F); conditions: read-out: ID50 (the source's name); outline: as §4
Vero [10] = assay: Evaluation for antiviral activity against forest virus in Vero cell cultures (Concentration required to reduce virus-induced cytopathogenicity by 50%); conditions: Chlorocebus sabaeus; outline: as §2
Vero [11] = assay: Evaluation for antiviral activity against reo virus-1 in Vero cell cultures (Concentration required to reduce virus-induced cytopathogenicity by 50%); conditions: Chlorocebus sabaeus; outline: as §2
HeLa [12] = assay: Evaluation in HeLa cell cultures for cytotoxicity that is to cause microscopically detectable alteration of normal cell morphology; conditions: Homo sapiens; outline: as §1
Vero [13] = assay: Evaluation for antiviral activity against Coxsackie virus B4 in Vero cell cultures (Concentration required to reduce virus-induced cytopathogenicity by 50%); conditions: Chlorocebus sabaeus; outline: as §2
[14] = Evaluated for antiviral activity against herpes simplex virus-1(KOS) in primary rabbit kidney cell cultures(PRK) (Concentration required to reduce virus-induced cytopathogenicity by 50%); conditions: Oryctolagus cuniculus
[15] = Evaluation for antiviral activity against herpes simplex virus-2(196) in primary rabbit kidney cell cultures(PRK) (Concentration required to reduce virus-induced cytopathogenicity by 50%); conditions: Oryctolagus cuniculus
[16] = Evaluation for antiviral activity against vesicular stomatitis virus in primary rabbit kidney cell cultures(PRK) (Concentration required to reduce virus-induced cytopathogenicity by 50%); conditions: Oryctolagus cuniculus
HeLa [17] = assay: Evaluation for antiviral activity against Coxsackie virus B4 in HeLa cell cultures (Concentration required to reduce virus-induced cytopathogenicity by 50%); conditions: Homo sapiens; outline: as §1
MDCK = assay: Compound was evaluated in MDCK cell cultures for cytotoxicity that is to cause microscopically detectable alteration of normal cell morphology; conditions: Canis lupus familiaris; outline: as §3
[18] = Evaluation for antiviral activity against herpes simplex virus-2(G) in primary rabbit kidney cell cultures(PRK) (Concentration required to reduce virus-induced cytopathogenicity by 50%); conditions: Oryctolagus cuniculus
HeLa [19] = assay: Evaluation for antiviral activity against polio virus-1 in HeLa cell cultures (Concentration required to reduce virus-induced cytopathogenicity by 50%); conditions: Homo sapiens; outline: as §1
Vero [20] = assay: Evaluation for antiviral activity against parainfluenza-3 virus in Vero cell cultures (Concentration required to reduce virus-induced cytopathogenicity by 50%); conditions: Chlorocebus sabaeus; outline: as §2
Influenza B virus = assay: Concentration required to reduce influenza virus B (singapore) induced cytopathogenicity by 50%; outline: as §3
[21] = Evaluation for antiviral activity against herpes simplex virus-1 (McIntyre) in primary rabbit kidney cell cultures(PRK) (Concentration required to reduce virus-induced cytopathogenicity by 50%); conditions: Oryctolagus cuniculus

| Compound | MIC [2] [µg/mL] | MCC (Vero [3]) [µg/mL] | MIC (HeLa [4]) [µg/mL] | MIC (Influenza A virus) [µg/mL] | MCC [5] [µg/mL] | MIC [6] [µg/mL] | MIC [7] [µg/mL] | MIC (Vero [8]) [µg/mL] | MIC (Vero [10]) [µg/mL] | MIC (Vero [11]) [µg/mL] | MCC (HeLa [12]) [µg/mL] | MIC (Vero [13]) [µg/mL] | MIC [14] [µg/mL] | MIC [15] [µg/mL] | MIC [16] [µg/mL] | MIC (HeLa [17]) [µg/mL] | MCC (MDCK) [µg/mL] | MIC [18] [µg/mL] | MIC (HeLa [19]) [µg/mL] | MIC (Vero [20]) [µg/mL] | other results |
| --- | --- | --- | --- | --- | --- | --- | --- | --- | --- | --- | --- | --- | --- | --- | --- | --- | --- | --- | --- | --- | --- |
| N[C@H]1CSCON2CCc3c([nH]c4ccccc34)[C@H]12 | > 4 | > 10 | > 1 | > 1.6 | 10 | 2 (≈ 7.26 µM) | > 4 | > 4 | > 4 | > 4 | > 4 | > 4 | > 4 | 2 (≈ 7.26 µM) | > 4 | > 1 | 8 | > 4 | > 1 | > 4 | MIC (HeLa [1]): > 1.6 µg/mL; IC50 (MT4): 0.77 µg/mL (≈ 2.8 µM); MIC [9]: 2 µg/mL (≈ 7.26 µM); IC50 (L1210): 1.4 µg/mL (≈ 5.08 µM); IC50 (MOLT-4F): 0.6 µg/mL (≈ 2.18 µM); MIC (Influenza B virus): > 1.6 µg/mL; MIC [21]: > 4 µg/mL |
| N[C@H]1CSCON2CCc3c([nH]c4ccccc34)[C@@H]12 | 2 (≈ 7.26 µM) | 40 | 7 (≈ 25.4 µM) | 3 (≈ 10.9 µM) | > 10 | 2 (≈ 7.26 µM) | 7 (≈ 25.4 µM) | 20 (≈ 72.6 µM) | 10 (≈ 36.3 µM) | 20 (≈ 72.6 µM) | 40 | 7 (≈ 25.4 µM) | 2 (≈ 7.26 µM) | 2 (≈ 7.26 µM) | 2 (≈ 7.26 µM) | > 10 | 40 | 2 (≈ 7.26 µM) | > 10 | 7 (≈ 25.4 µM) | MIC (HeLa [1]): 3 µg/mL (≈ 10.9 µM); MIC [9]: 2 µg/mL (≈ 7.26 µM); IC50 (L1210): 1.24 µg/mL (≈ 4.5 µM); IC50 (MOLT-4F): 1.54 µg/mL (≈ 5.59 µM); MIC (Influenza B virus): 3 µg/mL (≈ 10.9 µM); MIC [21]: 2 µg/mL (≈ 7.26 µM) |
| c1ccc2c3c([nH]c2c1)C1CCSCON1CC3 (stereo not drawn) | > 100 | > 40 | > 10 | > 40 | > 200 | > 100 | > 100 | > 10 | > 10 | > 10 | > 40 | > 10 | – | > 100 | > 100 | > 10 | 80 | > 100 | > 10 | > 10 | MIC (HeLa [1]): > 8 µg/mL; IC50 (MT4): 96 µg/mL (≈ 369 µM); IC50 (L1210): 24.9 µg/mL (≈ 95.6 µM); IC50 (MOLT-4F): 18.3 µg/mL (≈ 70.3 µM); MIC (Influenza B virus): > 40 µg/mL; MIC [21]: > 100 µg/mL |
| Cn1c2c(c3ccccc31)CCN1OCSC[C@@H](N)[C@@H]21 | 1.5 (≈ 5.18 µM) | > 20 | 7 (≈ 24.2 µM) | – | > 40 | 0.7 (≈ 2.42 µM) | 7 (≈ 24.2 µM) | 2 (≈ 6.91 µM) | 2 (≈ 6.91 µM) | 1 (≈ 3.46 µM) | > 10 | 0.7 (≈ 2.42 µM) | 3 (≈ 10.4 µM) | 1 (≈ 3.46 µM) | 7 (≈ 24.2 µM) | 7 (≈ 24.2 µM) | – | 0.7 (≈ 2.42 µM) | 2 (≈ 6.91 µM) | 0.7 (≈ 2.42 µM) | IC50 (MT4): 0.69 µg/mL (≈ 2.38 µM); MIC [9]: 2 µg/mL (≈ 6.91 µM); IC50 (L1210): 0.56 µg/mL (≈ 1.94 µM); IC50 (MOLT-4F): 0.37 µg/mL (≈ 1.28 µM); MIC [21]: 0.7 µg/mL (≈ 2.42 µM) |
| NC(=O)c1ncn([C@@H]2O[C@H](CO)[C@@H](O)[C@H]2O)n1 [RIBAVIRIN] | 20 (≈ 81.9 µM) | > 400 | 20 (≈ 81.9 µM) | 15 (≈ 61.4 µM) | > 400 | > 200 | > 200 | 40 (≈ 164 µM) | 40 (≈ 164 µM) | 70 (≈ 287 µM) | > 400 | 70 (≈ 287 µM) | > 200 | > 200 | > 400 | 70 (≈ 287 µM) | > 200 | > 200 | 70 (≈ 287 µM) | 20 (≈ 81.9 µM) | MIC (HeLa [1]): 3 µg/mL (≈ 12.3 µM); MIC [9]: > 200 µg/mL; MIC (Influenza B virus): 15 µg/mL (≈ 61.4 µM); MIC [21]: > 200 µg/mL |
| O[C@@H]1CSCON2CCc3c([nH]c4ccccc34)[C@@H]12 | > 100 | > 100 | > 100 | > 1.6 | > 100 | – | – | 20 (≈ 72.4 µM) | > 40 | > 40 | 100 | > 40 | > 100 | – | > 100 | > 40 | 3 | > 100 | > 100 | > 40 | MIC (Influenza B virus): > 1.6 µg/mL |
